Structures are written as SMILES. Bounds are passed on as bounds.

For assay [1], the target named is DNA-directed RNA polymerase subunit beta (Escherichia coli O127:H6 (strain E2348/69 / EPEC), UniProt B7UPE2, H526Y). Description: Inhibition of rifamycin-resistant Escherichia coli RNA polymerase H526Y mutant after 10 mins by rolling circle transcription assay in presence of DNA nanocircle template NC45.
In assay [2] the target is DNA-directed RNA polymerase subunit beta (Escherichia coli O127:H6 (strain E2348/69 / EPEC), UniProt B7UPE2, D516V). Description: Inhibition of rifamycin-resistant Escherichia coli RNA polymerase D516V mutant after 10 mins by rolling circle transcription assay in presence of DNA nanocircle template NC45.
Chain of DNA-directed RNA polymerase subunit beta (Escherichia coli O127:H6 (strain E2348/69 / EPEC), UniProt B7UPE2, D516V) (B7UPE2 whole entry D516V): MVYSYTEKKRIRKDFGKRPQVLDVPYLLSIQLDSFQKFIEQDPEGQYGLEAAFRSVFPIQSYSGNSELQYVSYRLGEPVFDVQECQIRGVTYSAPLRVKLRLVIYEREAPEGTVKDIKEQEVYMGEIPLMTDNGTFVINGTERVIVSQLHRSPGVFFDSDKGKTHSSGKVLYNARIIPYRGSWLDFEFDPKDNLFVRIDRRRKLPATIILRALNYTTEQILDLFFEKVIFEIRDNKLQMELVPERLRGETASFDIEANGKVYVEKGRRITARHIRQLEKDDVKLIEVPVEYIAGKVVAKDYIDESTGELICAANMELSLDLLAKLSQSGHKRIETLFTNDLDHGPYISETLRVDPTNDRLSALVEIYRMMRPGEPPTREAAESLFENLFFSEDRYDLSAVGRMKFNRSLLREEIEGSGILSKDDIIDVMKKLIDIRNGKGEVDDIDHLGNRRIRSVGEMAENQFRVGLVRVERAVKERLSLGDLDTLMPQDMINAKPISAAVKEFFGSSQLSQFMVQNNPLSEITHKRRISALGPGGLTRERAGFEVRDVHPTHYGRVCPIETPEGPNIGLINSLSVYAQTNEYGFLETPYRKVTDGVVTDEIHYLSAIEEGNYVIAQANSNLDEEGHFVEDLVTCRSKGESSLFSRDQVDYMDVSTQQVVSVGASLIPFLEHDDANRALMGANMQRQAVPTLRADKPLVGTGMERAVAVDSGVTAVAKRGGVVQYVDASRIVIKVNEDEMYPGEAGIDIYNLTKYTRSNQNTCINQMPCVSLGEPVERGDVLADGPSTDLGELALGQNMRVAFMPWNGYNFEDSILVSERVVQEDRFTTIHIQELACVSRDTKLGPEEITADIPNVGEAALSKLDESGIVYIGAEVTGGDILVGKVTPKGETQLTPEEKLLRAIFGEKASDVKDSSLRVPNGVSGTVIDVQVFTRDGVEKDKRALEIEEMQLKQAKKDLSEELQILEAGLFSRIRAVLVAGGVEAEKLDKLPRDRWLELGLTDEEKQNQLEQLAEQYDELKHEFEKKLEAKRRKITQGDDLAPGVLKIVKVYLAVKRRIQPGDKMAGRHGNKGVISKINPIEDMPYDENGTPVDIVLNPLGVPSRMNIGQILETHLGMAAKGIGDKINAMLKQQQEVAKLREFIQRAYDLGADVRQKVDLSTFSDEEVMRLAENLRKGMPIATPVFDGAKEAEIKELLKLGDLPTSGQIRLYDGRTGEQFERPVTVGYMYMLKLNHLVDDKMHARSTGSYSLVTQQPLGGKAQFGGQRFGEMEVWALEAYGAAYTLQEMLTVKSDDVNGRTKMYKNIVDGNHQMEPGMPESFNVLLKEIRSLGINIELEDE
Assay [3] in a line: Inhibition of wild type Escherichia coli RNA polymerase after 10 mins by rolling circle transcription assay in presence of DNA nanocircle template NC45. A digest of the protocol:
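Wild-type core enzyme (10 nM final), Ni-NTA purified, with compound at 1.56-100 or 3.12-200 nM, held 10 min at 37 °C in Tris-HCl pH 8.0 buffer with KCl, MgCl2, Triton X-100, DTT and RNase inhibitor. Transcription on 80 nM NC45 circle was started with NTPs (500 µM each). Each compound run in duplicate; IC50 by nonlinear four-parameter logistic regression.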

A short description of assay [4]: Inhibition of wild type Mycobacterium tuberculosis RNA polymerase after 10 mins by rolling circle transcription assay in presence of DNA nanocircle template NC45.

Chain of DNA-directed RNA polymerase subunit beta (Escherichia coli O127:H6 (strain E2348/69 / EPEC), UniProt B7UPE2, H526Y) (B7UPE2 whole entry H526Y): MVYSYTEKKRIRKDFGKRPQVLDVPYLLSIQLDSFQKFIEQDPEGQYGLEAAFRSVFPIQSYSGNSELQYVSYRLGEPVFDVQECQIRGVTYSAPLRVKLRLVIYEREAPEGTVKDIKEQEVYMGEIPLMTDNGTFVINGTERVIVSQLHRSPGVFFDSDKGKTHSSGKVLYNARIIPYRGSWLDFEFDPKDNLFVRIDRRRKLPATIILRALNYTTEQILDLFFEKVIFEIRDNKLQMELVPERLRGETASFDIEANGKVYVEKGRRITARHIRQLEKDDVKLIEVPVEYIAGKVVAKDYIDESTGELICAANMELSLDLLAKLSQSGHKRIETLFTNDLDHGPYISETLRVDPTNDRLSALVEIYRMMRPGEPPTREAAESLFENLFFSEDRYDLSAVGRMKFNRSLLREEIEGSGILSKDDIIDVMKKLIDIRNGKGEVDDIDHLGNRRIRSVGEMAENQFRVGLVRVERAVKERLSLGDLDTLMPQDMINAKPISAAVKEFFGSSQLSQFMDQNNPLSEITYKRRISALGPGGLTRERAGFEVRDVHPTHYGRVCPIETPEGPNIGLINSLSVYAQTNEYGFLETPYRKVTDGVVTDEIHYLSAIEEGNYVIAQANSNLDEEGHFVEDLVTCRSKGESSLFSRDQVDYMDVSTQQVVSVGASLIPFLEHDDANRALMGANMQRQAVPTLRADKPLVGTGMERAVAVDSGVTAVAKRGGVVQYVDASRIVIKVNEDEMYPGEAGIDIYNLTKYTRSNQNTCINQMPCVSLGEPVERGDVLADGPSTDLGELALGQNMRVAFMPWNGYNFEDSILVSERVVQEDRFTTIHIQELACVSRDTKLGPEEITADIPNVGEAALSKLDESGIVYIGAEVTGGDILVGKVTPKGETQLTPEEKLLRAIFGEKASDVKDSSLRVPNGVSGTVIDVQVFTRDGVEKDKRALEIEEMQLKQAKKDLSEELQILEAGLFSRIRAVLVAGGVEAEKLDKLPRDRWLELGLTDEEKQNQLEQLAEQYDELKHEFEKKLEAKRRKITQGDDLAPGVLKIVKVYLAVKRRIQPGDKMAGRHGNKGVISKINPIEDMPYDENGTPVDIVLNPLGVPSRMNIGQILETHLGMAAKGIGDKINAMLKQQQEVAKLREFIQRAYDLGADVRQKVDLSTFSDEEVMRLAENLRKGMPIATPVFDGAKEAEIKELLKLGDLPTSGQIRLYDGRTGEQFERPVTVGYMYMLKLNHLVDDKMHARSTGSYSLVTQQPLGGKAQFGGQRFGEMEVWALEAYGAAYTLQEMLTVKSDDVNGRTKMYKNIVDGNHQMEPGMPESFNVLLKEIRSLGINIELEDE

As a reminder, the IC50 is the concentration needed to halve the response being measured. With `CCN(CC)CCOc1cccc2oc3c4c(=O)c5c(O)c(C)c6c(c5c-3nc12)C(=O)[C@@](C)(O/C=C/[C@H](OC)[C@@H](C)[C@@H](OC(C)=O)[C@H](C)[C@H](O)[C@H](C)[C@@H](O)[C@@H](C)/C=C/C=C(/C)C(=O)N4)O6`, the figures for the IC50 in assay [1], in assay [2] and in assay [3] were 1150 µM, 35 µM and 0.057 µM, respectively.

As to `CO[C@H]1/C=C/O[C@@]2(C)Oc3c(C)c(O)c4c(=O)c(c5oc6cccc(OCCCCN7CCN(CCn8ccnc8)CC7)c6nc-5c4c3C2=O)NC(=O)/C(C)=C\C=C\[C@H](C)[C@H](O)[C@@H](C)[C@@H](O)[C@@H](C)[C@H](OC(C)=O)[C@@H]1C`, the results for the half-maximal inhibitory concentration (IC50) in assay [1], in assay [2] and in assay [3] were not below 2000 µM, 2 µM and 0.024 µM, respectively.

As for `CO[C@H]1/C=C/O[C@@]2(C)Oc3c(C)c(O)c4c(=O)c(c5oc6cccc(OCCCCN7CCN(C(=O)Cn8ccnc8)CC7)c6nc-5c4c3C2=O)NC(=O)/C(C)=C\C=C\[C@H](C)[C@H](O)[C@@H](C)[C@@H](O)[C@@H](C)[C@H](OC(C)=O)[C@@H]1C`, the IC50 in assay [1] is 1580 µM; in assay [2], 41 µM; in assay [3] it was 0.021 µM.

Take `CO[C@H]1/C=C/O[C@@]2(C)Oc3c(C)c(O)c4c(=O)c(c5oc6cc(N7CCN(CC(C)C)CC7)cc(O)c6nc-5c4c3C2=O)NC(=O)/C(C)=C\C=C\[C@H](C)[C@H](O)[C@@H](C)[C@@H](O)[C@@H](C)[C@H](OC(C)=O)[C@@H]1C` [RIFALAZIL]: the IC50 was 299 µM in assay [1], 204 µM in assay [2] and less than 0.01 µM in assay [3].

Consider `CO[C@H]1/C=C/O[C@@]2(C)Oc3c(C)c(O)c4c(O)c(c(/C=N/N5CCN(C)CC5)c(O)c4c3C2=O)NC(=O)/C(C)=C\C=C\[C@H](C)[C@H](O)[C@@H](C)[C@@H](O)[C@@H](C)[C@H](OC(C)=O)[C@@H]1C` [RIFAMPIN], for which the IC50 in assay [4] was found to be 0.017 µM; in assay [1], 1130 µM; in assay [2], 233 µM; in assay [3] it was 0.012 µM.

Values taken from ChEMBL document CHEMBL2380284, “X-ray crystal structures of the Escherichia coli RNA polymerase in complex with benzoxazinorifamycins” (J Med Chem, 2013).
